In PubChem BioAssay AID652011 (Sanford-Burnham Center for Chemical Genomics, 2013):

target: Hypoxia-inducible factor 1-alpha (Homo sapiens) (UniProt Q16665); assay: HIF-1a and HIF-2a reporter inhibitors, SAR follow-up, cell-based, luminescence, MIAPaCa-2, 786-0, panel (AID 652011); conditions: MIAPaCa-2/PANC HIF reporter, luciferase luminescence, desferoxamine, overnight, HIF1a, run 2; at 99 µM (top of the series)
In short: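 Reagent: Desferoxamine added before compound | Doses: Compounds from 10 mM and 0.3125 mM stocks, 1% DMSO final | Times: Overnight seeding and compound exposure, 37 °C, 5% CO2, 10-min detection | Measured by: One-Glo luciferase luminescence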

Sequence of Hypoxia-inducible factor 1-alpha (Homo sapiens) (Q16665 whole entry, looked up): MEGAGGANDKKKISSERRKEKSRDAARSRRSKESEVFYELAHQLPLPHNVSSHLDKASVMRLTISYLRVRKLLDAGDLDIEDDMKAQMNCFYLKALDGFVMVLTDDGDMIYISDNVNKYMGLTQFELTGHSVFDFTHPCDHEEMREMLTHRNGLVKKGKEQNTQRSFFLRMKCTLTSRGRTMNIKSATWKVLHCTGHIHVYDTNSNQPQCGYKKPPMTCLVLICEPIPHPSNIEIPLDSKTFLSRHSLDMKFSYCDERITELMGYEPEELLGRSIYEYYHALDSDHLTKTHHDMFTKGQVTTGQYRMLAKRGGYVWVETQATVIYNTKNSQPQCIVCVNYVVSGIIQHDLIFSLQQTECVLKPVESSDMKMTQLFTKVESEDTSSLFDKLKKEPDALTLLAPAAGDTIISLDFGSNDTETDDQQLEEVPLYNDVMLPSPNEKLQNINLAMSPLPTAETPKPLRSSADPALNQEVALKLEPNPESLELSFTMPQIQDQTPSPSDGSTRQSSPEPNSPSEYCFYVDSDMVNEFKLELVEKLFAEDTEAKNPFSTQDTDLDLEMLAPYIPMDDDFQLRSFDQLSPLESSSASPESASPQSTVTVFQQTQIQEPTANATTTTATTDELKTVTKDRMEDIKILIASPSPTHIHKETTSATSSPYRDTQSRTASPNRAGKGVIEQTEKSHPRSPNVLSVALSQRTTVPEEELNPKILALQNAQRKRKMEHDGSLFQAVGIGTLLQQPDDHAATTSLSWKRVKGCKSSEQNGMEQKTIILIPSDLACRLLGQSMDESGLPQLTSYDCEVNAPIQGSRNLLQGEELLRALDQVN

| Compound | inhibition [%] |
| --- | --- |
| CC(C)(C)c1ccc(-c2noc(CCC(=O)NC3CCC3)n2)cc1 | 54.4 |
| CNC(=O)CCc1nc(-c2ccc(C(C)(C)C)cc2)no1 | 18.4 |
| CCNC(=O)CCc1nc(-c2ccccc2)no1 | -23.4 |
| CC(C)(C)c1ccc(-c2noc(CCC(=O)O)n2)cc1 | 94.9 |
| CCOc1ccc(-c2noc(CCC(=O)O)n2)cc1 | 70.3 |
| CNC(=O)CCc1nc(-c2ccc(C(C)C)cc2)no1 | -35.5 |
| CC(C)(C)c1ccc(-c2noc(CCC(=O)Nc3cccc([N+](=O)[O-])c3)n2)cc1 | 91.4 |
| CC(C)(C)c1ccc(-c2noc(CCC(=O)Nc3ccccc3)n2)cc1 | 60.5 |
| CCNC(=O)CCc1nc(-c2ccc(CC)cc2)no1 | -31.3 |
| CC(C)(C)c1ccc(-c2noc(CCC(=O)NC3CC3)n2)cc1 | -29.7 |
